Drawing on ChEMBL document CHEMBL1158120, “Cytotoxic oxygenated triterpenoid saponins from Symplocos chinensis” (J Nat Prod, 2006), this text covers IC50 for seven compounds.

Each structure is given as a SMILES string. pIC50: −log10 of the molar value.

What all share (format): functional, cell-based
In assay [1] the test system is HCT-8. The experiment in a line: Cytotoxicity against human HCT8 cells by MTT assay. The method, boiled down: (§1)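 MTT read-out of tumour-cell viability. IC50 values in µM are reported as means of three independent experiments.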
A general note: Formazan colour is commonly taken as a measure of viable cells.

Assay [2] concerns Bel-7402. The experiment in a line: Cytotoxicity against human Bel-7402 cells by MTT assay. The method, boiled down:
as §1

Assay [3] relates to BGC-823. The experiment in a line: Cytotoxicity against human BGC-823 cells by MTT assay. In outline:
as §1

The test system of assay [4] is A549. The experiment in a line: Cytotoxicity against human A549 cells by MTT assay. In outline:
as §1

In assay [5] the test system is A2780. The experiment in a line: Cytotoxicity against human A2780 cells by MTT assay. The method, boiled down: as §1

By pIC50 is commonly meant the negative decadic logarithm of the IC50, by convention in mol/L.

In the case of `CC(=O)O[C@@H]1[C@@H](O[C@@H]2O[C@H](CO)[C@@H](O)[C@H](O)[C@H]2O)[C@H](O[C@H]2CC[C@]3(C)[C@H]4CC=C5[C@@H]6CC(C)(C)[C@@H](OC(=O)/C=C(\C)CCC=C(C)C)[C@H](OC(=O)C(C)C)[C@]6(CO)[C@H](O)[C@H](O)[C@@]5(C)[C@]4(C)CC[C@H]3C2(C)C)O[C@H](C(=O)O)[C@H]1O[C@@H]1O[C@@H](CO)[C@H](O)[C@H]1O` [SYMPLOCOSOSIDE M], the pIC50 in assay [1] is 5.57; in assay [2], 5.42; in assay [3] it was less than 5.00; in assay [4] it was less than 5.00; in assay [5], 5.64.

`CCC(C)C(=O)O[C@H]1[C@H](OC(=O)/C=C(/C)CCC=C(C)C)C(C)(C)C[C@H]2C3=CC[C@@H]4[C@@]5(C)CC[C@H](O[C@@H]6O[C@H](C(=O)OC)[C@@H](O[C@@H]7O[C@@H](CO)[C@H](O)[C@H]7O)[C@H](OC(C)=O)[C@H]6O[C@@H]6O[C@H](CO)[C@@H](O)[C@H](O)[C@H]6O)C(C)(C)[C@@H]5CC[C@@]4(C)[C@]3(C)[C@@H](O)[C@@H](O)[C@]21CO` (stereo not given in full) [SYMPLOCOSOSIDE I]: the pIC50 in assay [1] is 5.77; in assay [2] it was 5.57; in assay [3], less than 5.00; in assay [4] it was less than 5.00; in assay [5], 5.49.

With `CC(=O)O[C@@H]1[C@@H](O[C@@H]2O[C@H](CO)[C@@H](O)[C@H](O)[C@H]2O)[C@H](O[C@H]2CC[C@]3(C)[C@H]4CC=C5[C@@H]6CC(C)(C)[C@@H](OC(=O)/C=C(/C)CCC=C(C)C)[C@H](OC(=O)C(C)C)[C@]6(CO)[C@H](O)[C@H](O)[C@@]5(C)[C@]4(C)CC[C@H]3C2(C)C)O[C@H](C(=O)O)[C@H]1O[C@@H]1O[C@@H](CO)[C@H](O)[C@H]1O` [SYMPLOCOSOSIDE L], the pIC50 in assay [1] is 5.77; in assay [2] it was 5.57; in assay [3] it was less than 5.00; in assay [4], less than 5.00; in assay [5], 5.62.

For the compound `CCC(C)C(=O)O[C@H]1[C@H](OC(=O)/C=C(\C)CCC=C(C)C)C(C)(C)C[C@H]2C3=CC[C@@H]4[C@@]5(C)CC[C@H](O[C@@H]6O[C@H](C(=O)O)[C@@H](O)[C@H](O)[C@H]6O[C@@H]6O[C@H](CO)[C@@H](O)[C@H](O)[C@H]6O)C(C)(C)[C@@H]5CC[C@@]4(C)[C@]3(C)[C@@H](O)[C@@H](O)[C@]21CO` (stereo not given in full), the pIC50 in assay [1] is less than 5.00; in assay [2], less than 5.00; in assay [3], less than 5.00; in assay [4], less than 5.00; in assay [5], 5.72.

On to `COC(=O)[C@H]1O[C@@H](O[C@H]2CC[C@]3(C)[C@H]4CC=C5[C@@H]6CC(C)(C)[C@@H](OC(=O)/C=C(/C)CCC=C(C)C)[C@H](OC(=O)c7ccccc7)[C@]6(CO)[C@H](O)[C@H](O)[C@@]5(C)[C@]4(C)CC[C@H]3C2(C)C)[C@H](O[C@@H]2O[C@H](CO)[C@@H](O)[C@H](O)[C@H]2O)[C@@H](OC(C)=O)[C@@H]1O[C@@H]1O[C@@H](CO)[C@H](O)[C@H]1O` [SYMPLOCOSOSIDE K], for which the pIC50 in assay [1] is 5.62; in assay [2] it was 5.29; in assay [3] it was less than 5.00; in assay [4] it was 5.40; in assay [5] it was 6.10.

For the compound `CCC(C)C(=O)O[C@H]1[C@H](OC(=O)/C=C(\C)CCC=C(C)C)C(C)(C)C[C@H]2C3=CC[C@@H]4[C@@]5(C)CC[C@H](O[C@@H]6O[C@H](C(=O)O)[C@@H](O[C@@H]7O[C@@H](CO)[C@H](O)[C@H]7O)[C@H](OC(C)=O)[C@H]6O[C@@H]6O[C@H](CO)[C@@H](O)[C@H](O)[C@H]6O)C(C)(C)[C@@H]5CC[C@@]4(C)[C@]3(C)[C@@H](O)[C@@H](O)[C@]21CO` (stereo not given in full) [SYMPLOCOSOSIDE H], the pIC50 in assay [1] was 5.68; in assay [2] it was 5.59; in assay [3], 5.60; in assay [4], 5.57; in assay [5], 5.85.

Regarding `CCC(C)C(=O)O[C@H]1[C@H](OC(=O)/C=C/c2ccccc2)C(C)(C)C[C@H]2C3=CC[C@@H]4[C@@]5(C)CC[C@H](O[C@@H]6O[C@H](C(=O)O)[C@@H](O)[C@H](O)[C@H]6O[C@@H]6O[C@H](CO)[C@@H](O)[C@H](O)[C@H]6O)C(C)(C)[C@@H]5CC[C@@]4(C)[C@]3(C)[C@@H](O)[C@@H](O)[C@]21CO` (stereo not given in full) [SYMPLOCOSOSIDE N], the pIC50 in assay [1] was 5.74; in assay [2] it was 5.77; in assay [3], less than 5.00; in assay [4], less than 5.00; in assay [5] it was 5.49.
